Assay outcomes as filed in PubChem BioAssay.
Compounds with a hit are over-represented: about 4.9% of the library has one in this group of screens.
STAT1 activator = STAT1 signaling activators, primary screen, cell-based, HTS, luciferase reporter; NIH 3T3 STAT1-luciferase reporter, IFN-gamma, luminescence; 100% = IFN-gamma alone, no compound; activation (% of control), % at 5.5 µM; 2.6% of 200,000 active;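 active = activation above the screen-wide mean activation plus 3 SD, cut at about 130% in these data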
STAT1 inh = STAT1 signaling inhibitors, primary screen, cell-based, HTS, luciferase reporter. inhibition, % at 5.5 µM. 0.35% of 200,000 active. NIH 3T3 STAT1-luciferase reporter, IFN-gamma, luminescence;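 active = inhibition above a set limit, the mean inhibition across all tested compounds plus 3 SD, cut at about 34% in these data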
NF-kB neuron act = activators of NF-kB expression in neurons, primary screen, cell-based, HTS | 1.6% of 190,000 active | human neuronal cells, NF-kB reporter expression; hits give high values | fold change at 12.5 µM | AID 1239, 2008; in the data active = fold change above about 3.3
STAT3 blocker = IL-6 driven STAT3 reporter inhibitors, primary screen, U3A cells, luciferase, luminescence, MLSCN library; IL-6 STAT3-luciferase reporter; host cell line lacks STAT1; inhibition, % at 5.5 µM; 0.89% of 190,000 active; AID 862, 2007;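 active = inhibition above the mean inhibition across all screened compounds plus 3 SD, cut at about 44% in these data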
APP 5'UTR act = activators of APP 5'UTR luciferase reporter, primary screen, SH-SY5Y cells; activation, % at 2 µM; 1% of 190,000 active; SH-SY5Y APP 5'UTR luciferase reporter, luminescence; zero percent = DMSO vehicle wells; AID 1276, 2008;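 active = activation above a set limit, based on mean plus 3 SD of controls, cut at about 140% in these data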
STAT3 act = IL-6 driven STAT3 reporter potentiators, primary screen, U3A cells, luciferase, luminescence, MLSCN library | 0.91% of 190,000 active | IL-6 STAT3-luciferase reporter; 100% = signal with IL-6 EC80 alone | activation (% of control), % at 5.6 µM;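 active = activation above the screen-wide mean of compound activation plus 3 SD, cut at about 130% in these data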
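system = STAT3-luciferase reporter U3A cells | reagent = IL-6 stimulus at 33 ng/mL final | timing = 1 h compound pre-exposure, 6 h IL-6 stimulation, 37 °C | measured by = luminescence | evaluation = % activation versus median of IL-6-stimulated wells | control set = IL-6-only wells as 100% reference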
Large screens that a line does not name were inactive.

COc1ccc(C2=NOC(CN3C(=O)c4ccccc4S3(=O)=O)C2)cc1 (stereo unspecified)	STAT1 activator 147.5, NF-kB neuron act 5.48, APP 5'UTR act 137.2
Cc1cc(C(=O)N/N=C2\CC(=O)c3ccccc32)c(C)n1-c1ccccc1	STAT1 activator 137.4
CCOC(=O)C1(Cc2cccc(Cl)c2)CCCN(C(=O)c2cccc(C)n2)C1 (stereo unspecified)	none
CCN1CC=C2C(C#N)=C(N)C(C#N)(C#N)C(CCc3ccccc3)C2C1 (stereo unspecified)	STAT3 act 141
Cc1ccccc1NC(=O)c1ccc(NC(=O)c2ccco2)cc1	none
COc1ccc(CC2(CO)CCN(C(C)COc3ccccc3)CC2)cc1 (stereo unspecified)	none
COc1ccc(-c2nn(-c3ccccc3)cc2CO)cc1	none
O=C(Nc1ccc(C(F)(F)F)cc1)c1ccccc1Br	STAT1 activator 128.9
CCOC(=O)CC(=O)CSc1nc(-c2cccnc2)ccc1C#N	none
CC(CCc1ccccc1)NC(=O)CN1CCN(c2ccc(O)cc2)CC1 (stereo unspecified)	none
CCOC(=O)c1ccc(NC(=S)N(CCN2CCCCCC2)Cc2cccs2)cc1	none
CCc1ccc(N2CCN(C(=O)N3CCOCC3)CC2)cc1	none
CCCNC(=O)NNC(=O)c1ccc(F)cc1	none
NC(=O)CSc1nnnn1-c1ccccc1Cl	none
C/C(=N\NC(=O)c1cccc(S(=O)(=O)Nc2cccc(Cl)c2)c1)c1cccs1	none
CCc1c(C)sc(NC(=O)/C=C/C(=O)O)c1C(N)=O	none
CCCCCCCCCCn1c2c(c(=N)c3c1CCC3)CCC2	STAT3 blocker 78
Cc1ccc(-c2nn(-c3ccccc3)cc2C=O)o1	STAT1 activator 142.6, NF-kB neuron act 4.45, APP 5'UTR act 143.6
COc1cc(/C=C2/NC(=O)N(c3cccc(Cl)c3)C2=O)ccc1O	STAT1 activator 134
Oc1ccc(N=Cc2ccc(OCc3ccccc3)cc2)cc1	STAT1 activator 142
O=C(N/N=C/c1cn(-c2ccccc2)nc1-c1cccs1)c1ccncc1	none
Cc1ccc(NC(=O)c2nnn(-c3cc(C)cc(C)c3)c2N)cc1	STAT1 activator 128.7
CCn1nnc(NC(=O)C(c2ccccc2)c2ccccc2)n1	none
CC(NC(=O)C1c2ccccc2Oc2ccccc21)C1CCCO1 (stereo unspecified)	none
CCc1cccc2c(C(=O)COC(=O)c3ccc([N+](=O)[O-])s3)c[nH]c12	none
O=C1c2ccccc2NC(c2ccc3c(c2)OCCO3)N1c1ccc2c(c1)OCCO2 (stereo unspecified)	NF-kB neuron act 4.4
CCCCc1c(C)c2ccc(OCC(C)=O)cc2oc1=O	STAT1 activator 133
S=C(NCc1ccc(Cl)cc1)NN1CCOCC1	none
CC(C)NOC(=O)c1ccc(Cl)cc1	none
Cc1cc(=O)oc2cc(OCC3CC(c4ccc(Cl)cc4)=NO3)ccc12 (stereo unspecified)	none
COCCCNS(=O)(=O)c1ccc2c(c1)CCN2C(C)=O	none
Nc1nc(CSC(=S)N2CCOCC2)nc(Nc2ccccc2)n1	STAT1 activator 131
Cc1cc(C)nc(SC2=CS(=O)(=O)c3ccccc32)n1	none
O=C(CSc1ccsc1[N+](=O)[O-])NCc1ccco1	none
c1ccc(-c2onc3cc4c(cc23)OCCO4)cc1	STAT1 activator 146, NF-kB neuron act 3.8
CCC1=NN(C(=O)CCc2ccc3c(c2)OCO3)C(O)(C(F)(F)F)C1 (stereo unspecified)	none
Clc1ccc(-n2nnc(-c3cccnc3Cl)n2)cn1	STAT1 activator 134 (no result: STAT3 blocker, STAT3 act)
Cc1cc2oc(=O)cc(CN3CCC(C)CC3)c2cc1Cl	none
COc1ccc(CN2CCNC(=O)C2CC(=O)NCCc2c[nH]c3ccccc23)c(OC)c1 (stereo unspecified)	none
O=C(NCc1cccc(CNC(=O)C(=O)NCc2ccco2)c1)C(=O)NCc1ccco1	none
Cn1cc(S(=O)(=O)N2CCCC(C(=O)O)C2)cn1 (stereo unspecified)	none
O=C(c1ccc2ccccc2c1)N1CCN(c2ccc([N+](=O)[O-])c(N3CCOCC3)c2)CC1	none
O=C1C=C(NCCc2ccccc2)C2(CCCCC2)O1	none
CN(C)c1ccc(-c2noc(-c3ccccc3O)n2)cc1	APP 5'UTR act 144
O=c1c2cc(-c3ccccc3)sc2ncn1/N=C/c1ccco1	STAT1 activator 129
O=C(CN1C(=O)S/C(=C\c2ccc(Cl)cc2)C1=O)NNC(=O)c1ccccc1O	none
CC(=O)c1c(C)[nH]c(C(=O)COC(=O)CCCOc2ccccc2)c1C	none
COc1cc(/C=C/c2nc3ccccc3s2)cc(OC)c1O	none
CCOc1ccc(S(=O)(=O)N(C)c2ccc(OCC(=O)Nc3nccs3)cc2)cc1	none
COC(=O)N/N=C/c1ccc(-c2cccc(Cl)c2)o1	none
CC(=O)NCCOc1ccc2oc3ccccc3c2c1	STAT1 activator 130.1
Cc1ccnc(NS(=O)(=O)c2ccc(NC(=O)c3ccc([N+](=O)[O-])s3)cc2)n1	NF-kB neuron act 5.68
O=C(N/N=C/c1ccsc1)c1ccc2ccccc2n1	none
Cc1ccc(C(=O)NNC(=O)CCN2C(=O)C3CCCCC3C2=O)cc1 (stereo unspecified)	none
O=C(O)c1cccc(N/N=C/c2cc(Br)cc(Br)c2O)c1	STAT1 activator 131
CC(Cc1ccsc1)NC(=O)CCc1nnc(CCc2ccccc2)o1 (stereo unspecified)	none
O=c1nc2c(-c3ccccc3F)n[nH]n2c2ccccc12	STAT1 activator 134
O=C(Nc1ccc(Oc2ccccc2)cc1)C1CCCO1 (stereo unspecified)	STAT1 activator 132
Cc1ccc(NC(=O)C2CCCN2S(=O)(=O)c2ccc3c(c2)n(C)c(=O)c(=O)n3C)cc1C (stereo unspecified)	none
Cc1cccc(S(=O)(=O)Nc2nc3ccccc3nc2NCc2ccc3c(c2)OCO3)c1	none
COc1ccc2c(C)cc(Sc3nnnn3-c3ccccc3)nc2c1	NF-kB neuron act 3.4
O=C(NCCC1=CCCCC1)NC12CC3CC(CC(C3)C1)C2	STAT1 activator 144, APP 5'UTR act 173
Cc1ccc(NC(=O)/C(C#N)=C/c2ccsc2)c(C)c1	STAT1 activator 137
Cc1ccc(C(=O)Nc2cc3c(cc2Cl)OCCCO3)cc1	STAT1 activator 155, NF-kB neuron act 4.1
COc1cc(C(=O)OCCCN=C2NS(=O)(=O)c3ccccc32)cc(OC)c1OC	none
Cc1cnc(C)c(N2CCN(Cc3nc(-c4ccccc4)no3)CC2)n1	none
Cc1cc(/C=C2/NC(=O)N(c3ccccc3)C2=O)c(C)n1C(C)C	STAT1 activator 128.8
COc1ccc(/C=N/Nc2nc3ccccc3o2)cc1O	NF-kB neuron act 8.62, APP 5'UTR act 137.2
